A selection: hits, their analogues and other compounds. The true share with any hit is near 11%.
Diaphorase inh = diaphorase inhibition or chemical oxidation counter-screen; diaphorase resazurin-to-resorufin fluorescence, NADH, 16 min; bacterial (C. kluyveri) enzyme, not human; inhibition, % at 20 µM; 0.69% of 190,000 active;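 active = primary screen inhibition at 20 µM above a set limit, cut at about 50% in these data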
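Benchmarks: positive control wells lacking NADH, neutral wells with DMSO only. System: bacterial diaphorase enzyme (C. kluyveri). Input: 0.14 U/mL diaphorase, enzyme working solution. Detection: resorufin fluorescence, excitation 544 nm, emission 590 nm. Times: 16-min room-temperature incubation before reading.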
Diaph act CS = counter-screen for diaphorase-based assays: diaphorase activators and chemical reducers | 0.005% of 190,000 active | activation factor at 20 µM | Diaphorase/resazurin coupled assay, resorufin fluorescence, 16 min; hits give high values; 1 = vehicle wells, 0 = NADH-free wells | AID 1229;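 active = diaphorase activity raised at least twofold by the compound at 20 µM; inactive = activation factor below 2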
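Assay system: Purified diaphorase enzyme from Clostridium kluyveri | Amount: Enzyme 0.07 U/mL final | Dosing: Compound 20 µM once, DMSO 1% | Timing: 16 min reaction at room temperature | Detection: Fluorescence, excitation 544 nm and emission 590 nm | Evaluation: Higher resorufin formation from activation or reduction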
G6PDH counter = inhibits Leuconostoc G6PDH, flagging false hits in G6PDH-based assays; inhibition, % at 5 µM; AID 1020; Purified L. mesenteroides G6PDH, diaphorase/resazurin coupled fluorescence, 45 min; 0.12% of 200,000 active
L major viab = reduces viability of Leishmania major promastigotes; 9% of 200,000 active; resazurin fluorescence viability; inhibition, % at 10 µM; AID 1063;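 also: promastigotes grown with compound for 44 hours at 28 °C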
WT yeast gro inh = growth inhibition of WT yeast, mitochondrial fusion screen; 2.1% of 190,000 active; inhibition, % at 10 µM; mitochondrial fusion phenotypic screen, WT strain; in the data active = inhibition above about 58%; tested in S. cerevisiae
A number is an active result; – = inactive; · = not tested or not shown. Rule as the data show it, unless noted: active = inhibition above about 50%; inactive = the rest.

SMILES	Diaphorase inh	Diaph act CS	G6PDH counter	L major viab	WT yeast gro inh
CCOC(=O)COc1ccc(/C=C/[N+](=O)[O-])c(OCC(=O)OCC)c1	–	–	–	100	–
CC[C@H](C)NC(=O)c1ccc(Cn2c(=S)[nH]c3c([nH]c4ccc(OC)cc43)c2=O)cc1	–	–	–	–	–
CCOc1cc(S(=O)(=O)NCCc2cccc(C)c2)c(OCC)cc1-n1cnnn1	–	–	–	–	–
CCOC(=O)c1c(/N=C/N(C)C)sc(/C=N/Nc2ccccc2)c1-c1ccccc1Cl	–	–	–	–	–
Cc1ccc2c(c1)C(c1ccc(N3CCOCC3)cc1)=NNC(c1cccs1)=N2	–	–	–	86	–
CCOc1ccc(N2C(=O)CS/C2=N/NC(=O)COc2ccc3ccccc3c2)cc1	–	–	–	99.2	–
Cc1ccc(-n2nnc3c(SCC(=O)N4CCN(c5ccccc5)CC4)ncnc32)cc1	·	·	·	–	·
COc1ccc(CCNC(=O)N2c3ccccc3Sc3ccccc32)cc1	·	·	·	68.2	·
Cc1cc(C)n(-c2nc(Nc3ccccc3)nc(-n3nc(C)cc3C)n2)n1	–	–	–	–	–
CCC(C)(C)NC(=O)c1ccc(Sc2nncn2C)c([N+](=O)[O-])c1	–	–	–	50	–
Cc1ccc(C(=O)N2CCCCC2C(=O)O)o1 (centres undefined)	–	–	–	–	–
C/C(=N\NS(=O)(=O)c1ccccc1)c1ccc2c(c1)OCCO2	–	–	–	–	–
Cc1cccc(OCCCOc2cccc3cccnc23)c1C	–	–	–	69	–
CN(CC(O)COc1c(F)cc(Br)cc1F)C1CCCCC1 (centres undefined)	–	–	–	84	–
CC(C)(C)c1ccc(NC(=O)COc2ccc(-n3ccnc3)cc2)cc1	–	–	–	67	–
O=C(COC(=O)c1ccc[n+]([O-])c1)Nc1c(Br)cc([N+](=O)[O-])cc1Br	–	–	–	61	–
CCN1C(=O)S/C(=C/c2cn(C)c3ccccc23)C1=O	–	–	–	81.9	–
CC(C)C(=O)Nc1nnc(CCc2nnc(NC(=O)C(C)C)s2)s1	–	–	–	–	–
CSc1ccc(CN(C)CC(=O)Nc2cccc(Br)c2)cc1	–	–	–	–	–
COC(=O)c1ccc(CNC(=O)c2ccc(COc3ccccc3)cc2)cc1	–	–	–	69	–
O=C(NCC(=O)N(c1ccccc1)C(C(=O)NC1CCCCC1)c1cccnc1)c1cccs1 (centres undefined)	–	–	–	–	–
CSc1ccc(CN(C)CC(=O)Nc2ccc(C)cc2Br)cc1	–	–	–	–	62.0
CCOc1cc(NC(=S)NCC2CCCO2)c(OCC)cc1NC(=O)c1ccccc1C (centres undefined)	–	–	–	–	–
CCN(CC)CCOc1ccc(Br)cc1	–	–	–	–	–
Cc1ccc(C2=NN(CCC(=O)NCCC(C)C)C(=O)CC2)cc1	–	–	–	73	–
SMILES	Diaphorase inh	Diaph act CS	G6PDH counter	L major viab	WT yeast gro inh
COc1ccccc1NC(=S)N(Cc1ccc(C)cc1)Cc1cccnc1	–	–	–	–	74
O=C(NCC(c1cccnc1)N1CCN(c2ccccc2F)CC1)c1cccc(Cl)c1 (centres undefined)	–	–	–	94.4	–
COC(=O)c1c(C)n(-c2ccc(C)cc2)c2ccc(O)cc12	–	–	–	–	–
O=C(CSc1ccccc1)N(c1ccc(Br)cc1)c1nccs1	–	–	–	67	–
Clc1ccc(OCCn2cnc3ccccc32)c(Cl)c1	–	–	–	–	67.6
Cc1ccccc1C(=O)Nc1ccc2c(C#N)c3nc4ccccc4nc3n2c1	72	–	–	–	–
C=C(C)[C@@H]1CC=C(CN2CCC(CCOC)(C(=O)OCC)CC2)CC1	–	–	–	78.6	–
C=CCc1cccc(/C=N/NC(=O)CNc2ccccc2OC)c1O	–	–	–	–	–
Cc1ccc(C)c(S(=O)(=O)Nc2ccc(C(N)=O)cc2)c1	57.3	–	–	–	–
COc1cccc(NC(=S)N(CCN(C)C)C(C)c2ccco2)c1 (centres undefined)	–	–	–	–	–
Cc1cc(C)nc(Nc2n[nH]c(-c3ccc(C(C)(C)C)cc3)n2)n1	–	–	–	–	–
COc1ccc(Nc2ccc(N3C(=O)CC(C)C3=O)cc2[N+](=O)[O-])cc1OC (centres undefined)	–	–	–	–	–
CC(C)CC(=O)Nc1cccc(NC(=O)c2ccccc2Cl)c1	–	–	–	59	–
COc1ccccc1NC(=O)Cn1nnc(-c2ccccc2NS(=O)(=O)c2ccccc2)n1	–	–	–	51.2	–
O=C(Nc1cc(S(=O)(=O)N2CCOCC2)ccc1Cl)C(=O)c1c(-c2ccccc2)cc2ccccn12	–	–	–	–	99

Compound activity: PubChem, several laboratories
